The values that follow come from PMC4306711 (The Journal of General Physiology, 2015).

Where two headings read alike, the source gives them in different places.

Assay [1] has as its system rNav1.2a/Kv2.1 VSD IV paddle chimera. Format: cell-based, rat.
The test system of assay [2] is isolated rNav1.2a VSD II paddle motif. Kind of assay: SPR with immobilized rNav1.2a VSD II paddle peptide. The note with it: up to 20 µM toxin, 25°C. Format: binding, rat.
Assay [3] concerns the target rNav1.2a/Kv2.1 VSD IV chimera R1629A. The note with it: read-out: apparent KD, VSD IV chimera R1629A, ref Bosmans et al., 2008; cited from earlier work.
Assay [4] has as its system isolated rNav1.2a VSD IV paddle motif. Briefly: SPR with immobilized rNav1.2a VSD IV paddle peptide. Format: binding, rat. The note with it: 50 fmol peptide, heterogeneous ligand model, n = 3. The essentials: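 Biotinylated synthetic VSD IV paddle peptide (~50 fmol) captured on neutravidin amine-coupled to a CM5 chip. Run at 25°C in 50 mM phosphate, pH 7.2. Toxin at 15–2,000 nM injected at 20 µl/min after a steady baseline; control flow cell subtracted; regenerated with 1 M NaCl (15 s, 30 µl/min). Bulk signal excluded, then fitted to a two-site heterogeneous ligand model; n = 3, mean ± SD.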

For assay [5], the system named is rNav1.2a/Kv2.1 VSD IV R1629A/L1630A paddle chimera. It is filed as cell-based, rat. The note with it: 100 nM AaHII; holding −10 mV, 300-ms step after −150 mV, tail −150 mV.
Assay [6] addresses rNav1.2a/Kv2.1 VSD IV chimera L1630A. The note with it: read-out: apparent KD, VSD IV chimera L1630A, ref Bosmans et al., 2008; cited from earlier work.
Assay [7] concerns rNav1.2a/Kv2.1 VSD II paddle chimera. The note with it: ref Bosmans et al., 2008; cited from earlier work.
Assay [8] has as its system rNav1.2a/Kv2.1 VSD IV paddle chimera. The note with it: electrophysiology; ref Bosmans et al., 2008; cited from earlier work.
In the next assay the target is rNav1.2a. The note with it: cited from earlier work.
In another assay the test system is WT rKv2.1. Kind of assay: Two-electrode voltage-clamp of WT rKv2.1 in Xenopus oocytes. It is filed as cell-based, rat. The note with it: 1 µM toxin; 300-ms depolarization to 0 mV, holding −90 mV, tail −60 mV. (In general: Two-electrode voltage clamp is typically applied to oocytes expressing channels or transporters.)
Assay [9] deals with rNav1.2a/Kv2.1 VSD II paddle chimera. Format: cell-based, rat.
For the next assay, the system named is Nav channel. The note with it: ref Crest et al., 1992; cited from earlier work.
In another assay the test system is Kv1.3. The note with it: ref Crest et al., 1992; cited from earlier work.
The test system of a further assay is Kv1.1. The note with it: ref Crest et al., 1992; cited from earlier work.
[10] abbreviates: SPR, Biacore T200, 25°C, pH 7.2, 15–2,000 nM, mean ± SD.

For “AaHII: α-scorpion toxin from Androctonus australis Hector”, the “inhibition of WT rNav1.2a/Kv2.1 VSD IV chimera compared with double mutant” value in [1] (100 nM AaHII) is “influenced to a much lesser extent”. In assay [2], the “SPR effect on VSD II paddle motif at high toxin concentration” value is “did not notice an effect”. Moreover, the Kd is 235 ± 24 nM in assay [3]; 205 ± 23 nM in [6]; roughly 5 nM at rNav1.2a (read-out: affinity for WT rNav1.2a, WT rNav1.2a, ref Wang et al., 2011). The “dissociation rate constant kd1” value in assay [4] (setting [10]) came to 0.000979 ± 0.00014 s⁻¹. Besides, the “dissociation rate constant kd2” value in [4] (setting [10]) was determined as 0.0281 ± 0.0058 s⁻¹. In addition, the “high affinity KD1 (kd1/ka1)” value in [4] (setting [10]) turned out to be 479 ± 241 nM. The molecule further yielded an RUmax1 in assay [4] (high affinity site) of 135. The RUmax2 in assay [4] (lower affinity site) is reported as 23. Besides, the “inhibition of R1629A/L1630A double mutant chimera” value in [5] was “strongly inhibits the double mutant”. The “interaction with rNav1.2a/Kv2.1 VSD II paddle chimera” value in [7] was “no interaction was observed”. Besides, the “binding to VSD IV paddle (rNav1.2a/Kv2.1 chimeras)” value in assay [8] is on record as “shown to bind to the VSD IV paddle motif in rNav1.2a”.

Regarding “AaHI: α-scorpion toxin from Androctonus australis Hector”, in assay [1] (100 nM toxin, 300-ms depolarization, holding −90 mV), the “voltage-dependent K^+ current inhibition, VSD IV paddle chimera” value is on record as “robust voltage-dependent K^+ current inhibition”. In addition, in [1] (100 nM toxin, Boltzmann fit, n = 3, holding −90 mV, tail −60 mV), the “depolarizing shift in midpoint (V1/2), VSD IV paddle chimera” value was roughly 15 mV. Moreover, the “effect on WT Kv2.1 K^+ current” value with WT rKv2.1 is listed as “insensitive”.

Turning to “CssIV: β-scorpion toxin from Centruroides suffusus suffusus”, in assay [1] (1 µM toxin, n = 3, holding −90 mV, tail −60 mV), the “influence on VSD IV chimera” value is recorded as “does not influence the VSD IV chimera”. In addition, in assay [9] (1 µM toxin, Boltzmann fit, n = 3, holding −90 mV, tail −60 mV), the “depolarizing shift in V1/2, VSD II chimera” value was roughly 14 mV. For the same molecule, the “V1/2 in the presence of toxin, VSD II chimera” value in assay [9] (1 µM toxin, control 33 ± 2 mV, mean ± SEM, n = 3, holding −90 mV, tail −60 mV) is 47 ± 1 mV. The “concentration required to begin inhibiting the rNav1.2a/Kv2.1 VSD II paddle chimera” value in assay [9] (Xenopus oocytes, ∼22°C) is recorded as 1 µM.

On to kaliotoxin [KTX], for which the “influence on Nav channel function” value in the assay with Nav channel was “does not influence Nav channel function”. Also, the Kv1.3 pore block entry with Kv1.3 is on record as “blocks”. In addition, in the assay with Kv1.1, the Kv1.1 pore block result is on record as “blocks”.

B1: TsVII: β-scorpion toxin from the Brazilian scorpion Tityus serrulatus (protein, UniProt P15226 21-81, looked up)
Beta-mammal/insect toxin Ts1: KEGYLMDHEGCKLSCFIRPSGYCGRECGIKKGSSGYCAWPACYCYGLPNWVKVWDRATNKC
modifications: ends and bridges not checked
With B1, the “binding to VSD IV paddle (rNav1.2a/Kv2.1 chimeras)” value in [8] is recorded as “can also bind to the VSD IV paddle”. The Kd at rNav1.2a (read-out: apparent KD, rNav1.2a, ref Bosmans et al., 2008) is 25 to 121 nM.
